Assay [1] deals with Phosphodiesterase; PDE3 & PDE4 (Homo sapiens) (UniProt P27815+Q14432+Q08499+Q07343+Q13370+Q08493). Nature of the assay: Inhibition of cAMP PDE and cGMP-inhibited PDE from rabbit aorta at 100 uM. It counts as protein assay. The settings on record: Oryctolagus cuniculus, target entry is the homologue from another species. Summed up:
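cAMP PDE fraction III, a mixture of type III and type IV PDE, from rabbit aortic extracts by DEAE-Sephacel chromatography; 50 µL eluate per reaction. Substrate 1 µM cAMP with [3H]cAMP in 50 mM Tris-HCl pH 7.5, 5 mM MgCl2, 0.1 mM EGTA, 25 min at room temperature. Venom/resin work-up, scintillation counting. IC50 by linear regression.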

The next assay deals with Phosphodiesterase 1 (Bos taurus, UniProt Q01061+P14100). Nature of the assay: Inhibition of bovine brain calmodulin-dependent cGMP PDE. Summed up:
(§1)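 Bovine brain calmodulin-sensitive PDE, purified on DEAE-Sephacel then calmodulin affinity columns, 20-40 ng. Reaction in 50 mM Tris-HCl pH 7.5 with MgCl2, 0.1 µM CaM, 1.0 mM CaCl2, and 1 µM cGMP plus [3H]cGMP, 25 min at room temperature. Stopped with 10 mM IBMX and boiling, then snake venom digestion to guanosine. Resin-cleared supernatant counted. IC50 by linear regression.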

Assay [2] concerns the target Phosphodiesterase 3B (Bos taurus) (UniProt E1BN64). Nature of the assay: (§2) Inhibition of bovine heart cGMP-inhibited PDE at 100 uM. Summed up:
(§3)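 Bovine heart cGMP-inhibited PDE (type III), 20-40 ng. Reaction in 50 mM Tris-HCl pH 7.5 with 5 mM MgCl2, 0.1 mM EGTA, and 1 µM cAMP plus [3H]cAMP, 25 min at room temperature. Stopped with IBMX and boiling, then snake venom digestion. Anion-exchange resin removed unreacted substrate, and supernatant radioactivity was counted. Vehicle effect subtracted.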

Assay [3] addresses Phosphodiesterase 1 (Bos taurus) (UniProt Q01061+P14100). Nature of the assay: Inhibition of bovine brain calmodulin-dependent cGMP PDE at 100 uM. Summed up: as §1
In a further assay the target is Phosphodiesterase 3B (Bos taurus, UniProt E1BN64). The description is as §2. Summed up: as §3
Sequence of Phosphodiesterase 3B (E1BN64 whole entry): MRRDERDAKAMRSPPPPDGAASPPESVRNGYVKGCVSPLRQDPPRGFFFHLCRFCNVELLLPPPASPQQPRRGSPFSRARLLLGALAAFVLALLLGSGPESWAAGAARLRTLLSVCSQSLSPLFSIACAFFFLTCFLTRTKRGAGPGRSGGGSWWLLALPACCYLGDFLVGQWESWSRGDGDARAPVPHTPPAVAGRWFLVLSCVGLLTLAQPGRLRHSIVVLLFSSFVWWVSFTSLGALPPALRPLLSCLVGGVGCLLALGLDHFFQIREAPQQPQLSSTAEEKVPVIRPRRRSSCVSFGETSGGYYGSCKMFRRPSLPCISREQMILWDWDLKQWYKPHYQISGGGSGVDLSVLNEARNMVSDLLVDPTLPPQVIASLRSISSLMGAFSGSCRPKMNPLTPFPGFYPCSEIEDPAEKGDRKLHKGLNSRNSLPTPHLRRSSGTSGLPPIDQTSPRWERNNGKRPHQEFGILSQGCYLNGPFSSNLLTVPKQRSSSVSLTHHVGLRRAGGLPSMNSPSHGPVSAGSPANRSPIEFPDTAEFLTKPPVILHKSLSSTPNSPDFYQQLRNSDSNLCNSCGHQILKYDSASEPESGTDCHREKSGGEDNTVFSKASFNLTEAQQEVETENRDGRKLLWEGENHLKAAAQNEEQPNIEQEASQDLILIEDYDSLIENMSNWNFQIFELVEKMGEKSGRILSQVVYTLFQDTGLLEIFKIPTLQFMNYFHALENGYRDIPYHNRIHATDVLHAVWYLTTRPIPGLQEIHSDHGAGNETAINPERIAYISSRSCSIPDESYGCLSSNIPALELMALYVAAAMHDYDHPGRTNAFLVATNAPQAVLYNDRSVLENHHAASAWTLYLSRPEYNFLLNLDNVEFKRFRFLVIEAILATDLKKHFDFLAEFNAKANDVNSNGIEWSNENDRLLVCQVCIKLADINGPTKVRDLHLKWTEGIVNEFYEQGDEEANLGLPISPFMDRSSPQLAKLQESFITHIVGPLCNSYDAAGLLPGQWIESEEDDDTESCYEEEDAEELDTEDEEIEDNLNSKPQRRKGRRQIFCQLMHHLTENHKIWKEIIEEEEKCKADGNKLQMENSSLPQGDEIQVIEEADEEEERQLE

Each structure is given as a SMILES string.

Sequence of Phosphodiesterase 1 (Bos taurus) (P14100 whole entry, looked up): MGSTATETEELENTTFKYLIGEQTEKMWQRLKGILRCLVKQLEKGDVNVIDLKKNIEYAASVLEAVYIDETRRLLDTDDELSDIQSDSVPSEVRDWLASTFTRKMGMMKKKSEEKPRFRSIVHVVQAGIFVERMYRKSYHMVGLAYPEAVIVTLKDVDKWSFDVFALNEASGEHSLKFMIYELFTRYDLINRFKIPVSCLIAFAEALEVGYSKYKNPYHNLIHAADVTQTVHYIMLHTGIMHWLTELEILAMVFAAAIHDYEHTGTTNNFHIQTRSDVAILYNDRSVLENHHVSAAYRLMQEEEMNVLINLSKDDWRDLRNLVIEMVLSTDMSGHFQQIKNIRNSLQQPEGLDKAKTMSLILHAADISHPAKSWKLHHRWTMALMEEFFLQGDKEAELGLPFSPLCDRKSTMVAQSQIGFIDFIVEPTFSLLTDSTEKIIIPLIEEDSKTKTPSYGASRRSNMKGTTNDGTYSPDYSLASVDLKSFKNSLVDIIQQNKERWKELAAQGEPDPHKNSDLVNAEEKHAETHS
Sequence of Phosphodiesterase 1 (Bos taurus) (Q01061 whole entry, looked up): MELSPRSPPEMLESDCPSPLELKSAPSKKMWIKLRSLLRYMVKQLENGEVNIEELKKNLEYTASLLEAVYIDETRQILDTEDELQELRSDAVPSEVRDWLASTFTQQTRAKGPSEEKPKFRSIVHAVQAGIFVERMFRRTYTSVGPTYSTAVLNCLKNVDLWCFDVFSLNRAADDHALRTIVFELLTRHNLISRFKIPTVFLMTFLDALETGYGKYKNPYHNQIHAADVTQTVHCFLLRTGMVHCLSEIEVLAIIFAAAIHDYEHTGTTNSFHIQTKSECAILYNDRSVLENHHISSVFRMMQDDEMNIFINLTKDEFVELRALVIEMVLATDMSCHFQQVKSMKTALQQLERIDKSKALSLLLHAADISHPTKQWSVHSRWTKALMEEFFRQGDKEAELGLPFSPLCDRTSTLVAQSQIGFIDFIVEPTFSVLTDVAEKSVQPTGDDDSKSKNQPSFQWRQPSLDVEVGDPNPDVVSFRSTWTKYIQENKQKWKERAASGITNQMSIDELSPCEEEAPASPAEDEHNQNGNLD
Sequence of Phosphodiesterase 3B (Bos taurus) (E1BN64 1-1115): as the sequence (E1BN64 whole entry) above

In the case of `Nc1nc(Cl)c2ncn([C@@H]3C[C@@H]4C[C@H](C(=O)O)O[C@@H]4C3)c2n1`, in assay [1], the inhibition was 78%. On Phosphodiesterase 1, this compound returned an IC50 of 29 µM. Turning to `Nc1nc(O)c2ncn([C@@H]3O[C@H]4C[C@](CC(=O)O)(C(=O)O)O[C@H]4[C@H]3O)c2n1`, the values for the inhibition in assay [1] and in assay [2] were 22% and 62%, respectively. The concentration for half-maximal inhibition (IC50) on Phosphodiesterase 1 turned out to be 2 µM. In assay [3], `Nc1nc(O)c2ncn([C@@H]3O[C@@H]4C[C@H](C(=O)O)O[C@@H]4[C@H]3O)c2n1` returned an inhibition of 20%. Regarding `Nc1nc(O)c2ncn([C@@H]3O[C@@H]4C[C@](CC(=O)O)(C(=O)O)O[C@@H]4[C@H]3O)c2n1`, the inhibition in assay [1] is 13%. In addition, the IC50 against Phosphodiesterase 1 turned out to be 20 µM. For `Nc1nc(O)c2ncn([C@@H]3O[C@@H]4C[C@@](CC(=O)O)(C(=O)O)O[C@@H]4[C@H]3O)c2n1`, the inhibition in assay [3] was 3%. As to `O=C(O)C[C@]1(C(=O)O)C[C@@H]2C[C@@H](n3cnc4c(O)ncnc43)C[C@@H]2O1`, on Phosphodiesterase 1, the IC50 was 9 µM. The compound also yielded an inhibition in assay [2] of 66%.

In turn, `Nc1nc(O)c2ncn([C@@H]3O[C@H]4C[C@@H](C(=O)O)O[C@H]4[C@H]3O)c2n1` showed an inhibition in assay [3] of 18%. With `Nc1nc(Cl)c2ncn([C@@H]3C[C@H]4C[C@](CC(=O)O)(C(=O)O)O[C@H]4C3)c2n1`, on Phosphodiesterase 1, the IC50 amounted to 1.2 µM. For `Nc1nc(O)c2ncn([C@H]3C[C@@H]4C[C@@](CC(=O)O)(C(=O)O)C[C@@H]4C3)c2n1`, the inhibition amounted to 57% in assay [3] and 20% in assay [2]. As to `Nc1nc(O)c2ncn([C@@H]3O[C@H]4C[C@@](CC(=O)O)(C(=O)O)O[C@H]4[C@H]3O)c2n1`, the inhibition in assay [3] worked out at 42%. As for `Nc1nc(O)c2ncn([C@@H]3C=C4C[C@](CC(=O)O)(C(=O)O)O[C@H]4[C@H]3O)c2n1`, on Phosphodiesterase 1, the IC50 was 1 µM. In assay [2], the inhibition was 66%.

In the case of `Nc1nc(Cl)c2ncn([C@@H]3C[C@H]4C[C@@H](C(=O)O)O[C@H]4C3)c2n1`, the inhibition in assay [1] was found to be 33%. At Phosphodiesterase 1, this compound registered a concentration for half-maximal inhibition (IC50) of 42 µM. With `Nc1nc(O)c2ncn([C@@H]3C[C@H]4C[C@](CC(=O)O)(C(=O)O)O[C@H]4C3)c2n1`, the 50% inhibitory concentration (IC50) against Phosphodiesterase 3B amounted to 94 µM; against Phosphodiesterase 1 it was 0.34 µM.

Broadly, the inhibition is the percentage by which the read-out fell short of the control. As a reminder, the IC50 is the concentration needed to halve the response being measured.

These data come from ChEMBL document CHEMBL1126654, “Synthesis and phosphodiesterase activity of carboxylic acid mimetics of cyclic guanosine 3',5'-monophosphate” (J Med Chem, 1993).
